Results on 1 compound are retold here after BindingDB's records for doi:10.1021/acs.jmedchem.8b01402 (University of Bristol, 2019).

A word on the IC50: it is the point on the concentration scale where inhibition reaches its midpoint.

The test concerns the target Transcriptional enhancer factor TEF-1 (Homo sapiens, UniProt P28347). The test is described as follows: Inhibition of NL-tagged YAP (unknown origin) interaction with myc-tagged human TEAD1 preincubated for 1 hr followed by NL-tagged YAP addition by NanoGlo assay. A digest of the protocol:
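Myc-TEAD1 from transfected HeLa lysate was captured with anti-myc antibody on protein-G-coated 96-well plates. Wells were pretreated with compound in PBS for 1 h at 4 °C, then co-incubated with lysate from HeLa cells expressing YAP–nanoluciferase. After four PBS washes, bound YAP–NL was read with NanoGlo.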

Transcriptional enhancer factor TEF-1, sequence (P28347 whole entry): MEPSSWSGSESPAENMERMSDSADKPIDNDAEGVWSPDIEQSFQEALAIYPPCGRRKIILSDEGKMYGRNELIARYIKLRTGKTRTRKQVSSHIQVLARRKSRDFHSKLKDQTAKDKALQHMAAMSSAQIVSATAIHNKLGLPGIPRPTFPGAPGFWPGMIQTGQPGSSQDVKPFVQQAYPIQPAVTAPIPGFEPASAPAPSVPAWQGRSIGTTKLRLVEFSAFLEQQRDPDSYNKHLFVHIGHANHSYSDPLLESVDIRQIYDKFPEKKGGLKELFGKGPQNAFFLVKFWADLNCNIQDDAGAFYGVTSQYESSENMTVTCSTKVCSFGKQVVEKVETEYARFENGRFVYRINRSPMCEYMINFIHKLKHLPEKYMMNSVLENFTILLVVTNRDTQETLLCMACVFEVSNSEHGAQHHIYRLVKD

Consider `Cc1ccc2c(c1)c1c3n2CCN(C[C@H](O)CN2CCN(C(=O)c4ccco4)CC2)[C@@H]3CCC1`, for which the IC50 came to 48 µM.
